The record followed here is ChEMBL document CHEMBL5338772, “Stereochemical Control of Splice Modulation in FD-895 Analogues” (J Med Chem, 2023).

Usually GI50 stands for the concentration at which growth is held to half of that of the control.

The structures appear in SMILES notation. Calls of active or inactive are those of the source. The rule behind the calls is not given here. Where only a bound is given, the exact number is not on record here.

Data set [1] in a line: Cytotoxicity against human HCT-116 cells assessed as cell growth inhibition incubated for 72 hrs by MTS assay. The class given is toxicity, cell-based. The method in brief: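 HCT-116 cells (ATCC; split every other day, no more than five generations, mycoplasma-tested) plated at 5 × 10³ cells/well in supplemented McCoy's 5a and grown 24 h at 37 °C, 5% CO₂. Compound added from DMSO (0.5% DMSO final) for 72 h. Cells washed with PBS, MTS reagent added for 2 h at 37 °C, A490 read against A690. GI₅₀ fitted from dose curves of 3 biological replicates.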
On the technique in general: Formazan colour is commonly taken as a measure of viable cells.

In data set [2] the test system is HCT-116. Description: Cytotoxicity against human HCT-116 cells assessed as reduction in cell viability at 34 nM incubated for 4 hrs by MTS assay. The format is toxicity, cell-based. To be noted: hct-116, 4 h, 0.034 µM.
The subject of data set [3] is HCT-116. As to the kind of experiment: Cytotoxicity against human HCT-116 cells assessed as reduction in cell viability at 500 nM incubated for 24 hrs by MTS assay. To be noted: hct-116, 24 h, 0.5 µM. The class given is toxicity, cell-based. In a few lines:
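HCT-116 cells plated at 5 × 10³ cells/well in supplemented McCoy's 5a and grown 24 h at 37 °C, 5% CO₂. Compound given at 500 nM, the top dose of the 24 h splicing series, in 0.5% DMSO for 24 h. Cells washed with PBS, MTS reagent added for 2 h at 37 °C, A490 read against A690.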

The subject of data set [4] is SF3A3 pre-mRNA. Description: Modulation of splicing in SF3A3 pre-mRNA in human HCT-116 cells assessed as intron 5 retention level at 34 nM incubated for 4 hrs by qRT-PCR analysis. The class given is functional, cell-based. The conditions noted are these: filed as modulator. On the technique in general: Quantitative PCR measures a nucleic acid by following its amplification.

In data set [5] the test system is SF3B1 pre-mRNA. Description: Modulation of splicing in SF3B1 pre-mRNA in human HCT-116 cells assessed as intron 13 retention level at 34 nM incubated for 4 hrs by qRT-PCR analysis. The class given is functional, cell-based. The conditions noted are these: filed as modulator. In a few lines:
(§1)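 HCT-116 cells in supplemented McCoy's 5a, compound added from DMSO stock to a final 0.5% DMSO, 4 h at a single standardized concentration per analogue. Total RNA isolated and DNase-treated (1 µg). qPCR used 2.5 µM each primer on 5 ng cDNA, 40 cycles. Intron retention was computed by the 2^-CT method relative to GAPDH and expressed versus untreated cells set to 1.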

The subject of data set [6] is DNAJB1 pre-mRNA. Description: Modulation of splicing in DNAJB1 pre-mRNA in human HCT-116 cells assessed as intron 2 retention level at 34 nM incubated for 4 hrs by qRT-PCR analysis. The class given is functional, cell-based. To be noted: filed as modulator.
The test system of data set [7] is SF3A1 pre-mRNA. Description: Modulation of splicing in SF3A1 pre-mRNA in human HCT-116 cells assessed as intron 6 retention level at 34 nM incubated for 4 hrs by qRT-PCR analysis. The class given is functional, cell-based. The conditions noted are these: filed as modulator.
For data set [8], the system named is SF3B2 pre-mRNA. Description: Modulation of splicing in SF3B2 pre-mRNA in human HCT-116 cells assessed as intron 10 retention level at 34 nM incubated for 4 hrs by qRT-PCR analysis. The format is functional, cell-based. The conditions noted are these: filed as modulator. In a few lines: as §1
Data set [9] has as its system HCT-116. Description: Downregulation of SF3 mRNA expression in human HCT-116 cells at 34 nM incubated for 4 hrs by qRT-PCR analysis. The format is functional, cell-based.
For data set [10], the system named is HCT-116. As to the kind of experiment: Cytotoxicity against human HCT-116 cells assessed as reduction in cell viability at 44 nM incubated for 4 hrs by MTS assay. The conditions noted are these: hct-116, 4 h, 0.044 µM. The format is toxicity, cell-based.
Data set [11] has as its system SF3A3 pre-mRNA. As to the kind of experiment: Modulation of splicing in SF3A3 pre-mRNA in human HCT-116 cells assessed as intron 5 retention level at 44 nM incubated for 4 hrs by qRT-PCR analysis. The format is functional, cell-based. The conditions noted are these: filed as modulator.
The test system of data set [12] is SF3B1 pre-mRNA. As to the kind of experiment: Modulation of splicing in SF3B1 pre-mRNA in human HCT-116 cells assessed as intron 13 retention level at 44 nM incubated for 4 hrs by qRT-PCR analysis. The format is functional, cell-based. The conditions noted are these: filed as modulator. In a few lines: as §1
Data set [13] deals with DNAJB1 pre-mRNA. Description: Modulation of splicing in DNAJB1 pre-mRNA in human HCT-116 cells assessed as intron 2 retention level at 44 nM incubated for 4 hrs by qRT-PCR analysis. The class given is functional, cell-based. To be noted: filed as modulator.
For data set [14], the system named is SF3A1 pre-mRNA. As to the kind of experiment: Modulation of splicing in SF3A1 pre-mRNA in human HCT-116 cells assessed as intron 6 retention level at 44 nM incubated for 4 hrs by qRT-PCR analysis. The conditions noted are these: filed as modulator. The format is functional, cell-based.
Data set [15] relates to SF3B2 pre-mRNA. As to the kind of experiment: Modulation of splicing in SF3B2 pre-mRNA in human HCT-116 cells assessed as intron 10 retention level at 44 nM incubated for 4 hrs by qRT-PCR analysis. The class given is functional, cell-based. The conditions noted are these: filed as modulator. In a few lines:
as §1

Data set [16] deals with HCT-116. As to the kind of experiment: Modulation of splicing in PLK-1 pre-mRNA in human HCT-116 cells assessed as effect on exon 3 inclusion at 44 nM incubated for 4 hrs by qRT-PCR analysis. The format is functional, cell-based. To be noted: filed as modulator.
For data set [17], the system named is AURKA pre-mRNA. Description: Modulation of splicing in AURKA pre-mRNA in human HCT-116 cells assessed as effect on exon 4 skipping at 44 nM incubated for 4 hrs by qRT-PCR analysis. The format is functional, cell-based. The conditions noted are these: filed as modulator.

As to `CC[C@H](OC)[C@@H](C)[C@H]1O[C@@H]1[C@H](O)[C@H](C)/C=C/C=C(\C)[C@H]1OC(=O)C[C@H](O)CC[C@@](C)(O)[C@@H](OC(C)=O)/C=C/[C@@H]1C`, the GI50 at 72 h in data set [1] is 1.9 nM. For the same compound, the Activity result in data set [2] is “Non-Toxic”; in data set [3] it was “Non-Toxic”; in data set [4], less than 3; in [5], less than 3; in [6], greater than 3; in data set [7], greater than 3. Moreover, the Activity in data set [8] is greater than 3. Further, the outcome in data set [9] was Active.

As for `CC[C@H](OC)[C@@H](C)[C@H]1O[C@@H]1[C@H](O)[C@H](C)/C=C/C=C(\C)[C@H]1OC(=O)C[C@@H](O)CC[C@@](C)(O)[C@@H](OC(C)=O)/C=C/[C@@H]1C`, the 50% growth inhibitory concentration (GI50) at 72 h in [1] was 2.7 nM. The Activity entry in [10] was “Non-Toxic”; in data set [11], less than 3; in [12], less than 3; in [13], greater than 3; in data set [14], greater than 3; in data set [15], greater than 3. Moreover, the result in data set [16] and in [17] was Active.

In the case of `CC[C@H](OC)[C@@H](C)[C@H]1O[C@@H]1[C@@H](O)[C@H](C)/C=C/C=C(\C)[C@H]1OC(=O)C[C@H](O)CC[C@@](C)(O)[C@H](OC(C)=O)/C=C/[C@@H]1C`, in data set [1], the GI50 at 72 h stood at 860 nM.

Consider `CC[C@H](OC)[C@@H](C)[C@H]1O[C@@H]1[C@H](OC)[C@H](C)/C=C/C=C(\C)[C@H]1OC(=O)C[C@H](O)CC[C@@](C)(O)[C@@H](OC(C)=O)/C=C/[C@@H]1C`, for which the GI50 at 72 h in data set [1] came out at 2.6 nM. For the same compound, the Activity result in data set [10] is “Non-Toxic”; in data set [3], “Non-Toxic”; in data set [11] it was less than 3; in [12], less than 3; in data set [13], greater than 3; in [14], greater than 3. Further, the Activity in data set [15] is greater than 3. Also, in data set [17], the result was Active.

Regarding `CC[C@H](OC)[C@@H](C)[C@H]1O[C@@H]1[C@H](O)[C@H](C)/C=C/C=C(\C)[C@@H]1OC(=O)C[C@H](O)CC[C@@](C)(O)[C@@H](OC(C)=O)/C=C/[C@H]1C`, the concentration for 50% growth inhibition (GI50) at 72 h in data set [1] came out at 41300 nM.
